Where a SMILES comes first, the peptide text is derived from it. Bridges are numbered along the chain shown (N, C = ends). [ ]: non-standard residue; d: D form. Phe(4-NO2) = N[C@@H](Cc1ccc([N+](=O)[O-])cc1)C(=O)O; dPhe(4-Cl) = N[C@H](Cc1ccc(Cl)cc1)C(=O)O; 2Nal = N[C@@H](Cc1ccc2ccccc2c1)C(=O)O; d2Nal = N[C@H](Cc1ccc2ccccc2c1)C(=O)O; Abu = CC[C@H](N)C(=O)O

32 compounds from ChEMBL document CHEMBL1128385, “Three-dimensional quantitative structure-activity relationships of somatostatin analogues. 1. Comparative molecular field analysis of growth hormone release-inhibiting potencies” (J Med Chem, 1995) can be followed below.

For the experiment, the species on record is Rattus norvegicus. The experiment in a line: In vitro GH release inhibiting potency on anterior pitutaries from adult male rats, relative to somatostatin. It is filed as functional. The method, boiled down: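 Rat anterior pituitary cells (adult males, 200-250 g), trypsin/DNase dispersed, plated 2 × 10^5 cells/well, cultured 96 h at 37 °C in serum-supplemented DMEM. After washing, cells were pulsed 3 h at 37 °C with 1 nM GRF(1-29)NH2 ± graded analogue doses in medium 199/1% BSA, quadruplicate wells. Medium GH was measured by double-antibody RIA. Potency relative to somatostatin (=1.0) came from four-point assay (mean of ≥3 experiments) or IC50 comparison.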
For the compound `CC(C)[C@@H]1NC(=O)[C@H](CCCCN)NC(=O)[C@@H](Cc2c[nH]c3ccccc23)NC(=O)[C@H](Cc2ccc(O)cc2)NC(=O)[C@@H](NC(=O)[C@H](N)Cc2ccc3ccccc3c2)CSSC[C@@H](C(=O)N[C@@H](Cc2ccc3ccccc3c2)C(N)=O)NC1=O` (H-[d2Nal]CY[dW]KVC[2Nal]-NH2; disulfide 2-7), the GHI was determined as 11.
`CC[C@@H]1NC(=O)[C@H](CCCCN)NC(=O)[C@@H](Cc2c[nH]c3ccccc23)NC(=O)[C@H](Cc2ccc(O)cc2)NC(=O)[C@@H](NC(=O)[C@H](N)Cc2ccccc2)CSSC[C@@H](C(=O)N[C@@H](Cc2ccc3ccccc3c2)C(N)=O)NC1=O` (H-[dF]CY[dW]K[Abu]C[2Nal]-NH2; disulfide 2-7) returned a GHI of 0.03.
In the case of `CC(C)[C@H](NC(=O)[C@H](CCCCN)NC(=O)[C@@H](Cc1c[nH]c2ccccc12)NC(=O)[C@H](Cc1ccc(O)cc1)NC(=O)[C@H](Cc1ccccc1)NC(=O)[C@H](N)Cc1ccccc1)C(=O)N[C@@H](Cc1ccccc1)C(=O)N[C@H](Cc1ccccc1)C(N)=O` (H-[dF]FY[dW]KVF[dF]-NH2) it was 11100.
Compound `C[C@@H](O)[C@@H]1NC(=O)[C@H](CCCCN)NC(=O)[C@@H](Cc2c[nH]c3ccccc23)NC(=O)[C@H](Cc2cscn2)NC(=O)[C@H](Cc2ccccc2)NC(=O)CCCCCCNC(=O)[C@H](Cc2ccccc2)NC1=O` (stereo in doubt) showed a GHI of 5.
In the case of `C[C@@H](O)[C@@H]1NC(=O)[C@H](CCCCN)NC(=O)[C@@H](Cc2c[nH]c3ccccc23)NC(=O)[C@H](Cc2ccc(O)cc2)NC(=O)[C@@H](NC(=O)[C@H](N)Cc2ccccc2)CSSC[C@@H](C(=O)N[C@@H](Cc2ccc3ccccc3c2)C(N)=O)NC1=O` it was 0.05; in that of `CC(C)[C@H](NC(=O)[C@H](CCCCN)NC(=O)[C@@H](Cc1c[nH]c2ccccc12)NC(=O)[C@H](Cc1ccc(O)cc1)NC(=O)[C@H](C)NC(=O)[C@H](N)Cc1ccc(Cl)cc1)C(=O)N[C@@H](C)C(=O)N[C@@H](Cc1ccc2ccccc2c1)C(N)=O` (H-[dPhe(4-Cl)]AY[dW]KVA[2Nal]-NH2), 45.
Regarding `CC(C)C1NC(=O)[C@H](CCCCN)NC(=O)C(Cc2c[nH]c3ccccc23)NC(=O)[C@H](Cc2ccc(O)cc2)NC(=O)C(C)N(C)C(=O)[C@H](Cc2ccccc2)NC1=O` (single isomer, unassigned), the GHI turned out to be 0.02.
`CC(C)[C@@H]1NC(=O)C(CCCCN)NC(=O)[C@@H](Cc2c[nH]c3ccccc23)NC(=O)C(Cc2ccccc2)NC(=O)[C@@H]2CCCN2C(=O)C(Cc2ccccc2)NC1=O` (single isomer, unassigned) returned a GHI of 0.29.
The result for `CC(C)[C@H](NC(=O)[C@H](CCCCN)NC(=O)[C@@H](Cc1c[nH]c2ccccc12)NC(=O)[C@H](Cc1ccc(O)cc1)NC(=O)[C@H](C)NC(=O)[C@H](N)Cc1ccc2ccccc2c1)C(=O)N[C@@H](C)C(=O)N[C@H](C(N)=O)[C@@H](C)O` (H-[d2Nal]AY[dW]KVAT-NH2) reads 435.
With `C[C@@H](O)[C@H](NC(=O)[C@@H]1CSSC[C@H](NC(=O)[C@H](N)Cc2ccc3ccccc3c2)C(=O)N[C@@H](Cc2ccc(O)cc2)C(=O)N[C@H](Cc2c[nH]c3ccccc23)C(=O)N[C@@H](CCCCN)C(=O)N[C@@H]([C@@H](C)O)C(=O)N1)C(N)=O`, the GHI was 0.19.
In the case of `CC(C)C1NC(=O)[C@H](CCCCN)NC(=O)[C@@H](Cc2c[nH]c3ccccc23)NC(=O)C(Cc2ccc(O)cc2)NC(=O)CCSSCC(C(=O)N[C@@H](Cc2ccccc2)C(N)=O)NC1=O` (single isomer, unassigned) it was 23; in that of `CC(C)[C@H](NC(=O)[C@H](CCCCN)NC(=O)[C@@H](Cc1c[nH]c2ccccc12)NC(=O)[C@H](Cc1ccc(O)cc1)NC(=O)[C@H](Cc1ccc(Cl)cc1)NC(=O)[C@H](N)Cc1ccccc1)C(=O)N[C@@H](Cc1ccccc1)C(=O)N[C@H](C)C(N)=O`, 4000.
The result for `CC(C)[C@@H]1NC(=O)[C@H](CCCCN)NC(=O)[C@@H](Cc2c[nH]c3ccccc23)NC(=O)[C@H](Cc2ccc(O)cc2)NC(=O)[C@H](NC(=O)[C@H](N)Cc2ccc3ccccc3c2)CSSC[C@@H](C(=O)N[C@@H](Cc2ccc3ccccc3c2)C(=O)O)NC1=O` reads 1.12; that for `C[C@@H](O)[C@@H]1NC(=O)[C@H](CCCCN)NC(=O)[C@@H](Cc2c[nH]c3ccccc23)NC(=O)[C@H](Cc2ccc(O)cc2)NC(=O)[C@H](Cc2ccccc2)NC(=O)CCCCCCNC(=O)[C@H](Cc2ccccc2)NC1=O` (stereo in doubt), 1.04; that for `NCCCCC1NC(=O)[C@@H](Cc2c[nH]c3ccccc23)NC(=O)C(Cc2ccccc2)NC(=O)[C@@H]2CCCN2C(=O)C(Cc2ccccc2)NC(=O)[C@H](CO)NC1=O` (single isomer, unassigned), 0.71.
For the compound `CC(C)[C@@H]1NC(=O)[C@H](CCCCN)NC(=O)[C@@H](Cc2c[nH]c3ccccc23)NC(=O)[C@H](Cc2c[nH]c3ccccc23)NC(=O)[C@H](NC(=O)[C@H](N)Cc2ccccc2)CSSC[C@@H](C(=O)N[C@@H](Cc2ccc3ccccc3c2)C(N)=O)NC1=O`, the GHI turned out to be 0.2.
The result for `CC(C)[C@H](NC(=O)[C@H](CCCCN)NC(=O)[C@@H](Cc1c[nH]c2ccccc12)NC(=O)[C@H](Cc1ccc(O)cc1)NC(=O)[C@H](C)NC(=O)[C@H](N)Cc1ccc(Cl)cc1)C(=O)N[C@@H](C)C(=O)N[C@H](Cc1ccccc1)C(N)=O` reads 417; that for `C[C@@H](O)[C@@H]1NC(=O)[C@H](CCCCN)NC(=O)[C@@H](Cc2c[nH]c3ccccc23)NC(=O)[C@H](Cc2ccccc2)NC(=O)[C@@H]2CSSC[C@H](NC1=O)C(=O)NCCCCCCC(=O)N2` (stereo in doubt), 0.81; that for `CC(C)[C@@H]1NC(=O)[C@H](CCCCN)NC(=O)[C@@H](Cc2c[nH]c3ccccc23)NC(=O)[C@H](Cc2ccc(O)cc2)NC(=O)[C@H](NC(=O)[C@H](N)C(c2ccccc2)c2ccccc2)CSSC[C@@H](C(=O)N[C@@H](Cc2ccc3ccccc3c2)C(N)=O)NC1=O`, 0.91.
The result for `C[C@@H](O)[C@@H]1NC(=O)[C@H](CCCCN)NC(=O)[C@@H](Cc2c[nH]c3ccccc23)NC(=O)[C@H](Cc2c[nH]c3ccccc23)NC(=O)[C@H](Cc2ccccc2)NC(=O)CCCCCCNC(=O)[C@H](Cc2ccccc2)NC1=O` (stereo in doubt) reads 16.7; that for `C[C@@H]1NC(=O)[C@H]([C@@H](C)O)NC(=O)C(CCCCN)NC(=O)[C@@H](Cc2c[nH]c3ccccc23)NC(=O)C(Cc2ccccc2)NC(=O)[C@H]2CCCN2C1=O` (single isomer, unassigned), 166.
The result for `C[C@@H](O)[C@@H]1NC(=O)C(CCCCN)NC(=O)[C@@H](Cc2c[nH]c3ccccc23)NC(=O)C(Cc2ccccc2)NC(=O)[C@@H]2CCCN2C(=O)[C@@H]2CCCN2C1=O` (single isomer, unassigned) reads 125.
In turn, `C[C@@H](O)[C@@H]1NC(=O)[C@H](CCCCN)NC(=O)[C@H](Cc2c[nH]c3cc(F)ccc23)NC(=O)[C@H](Cc2ccccc2)NC(=O)[C@H](Cc2ccccc2)NC(=O)CCCCCCNC(=O)[C@H](Cc2ccccc2)NC1=O` (stereo in doubt) showed a GHI of 2.4.
In the case of `CC(C)[C@@H]1NC(=O)[C@H](CCCCN)NC(=O)[C@@H](Cc2c[nH]c3ccccc23)NC(=O)[C@H](Cc2ccc(O)cc2)NC(=O)[C@@H](NC(=O)[C@H](N)Cc2ccccc2)CSSC[C@@H](C(=O)N[C@@H](Cc2ccc3ccccc3c2)C(N)=O)NC1=O` (H-[dF]CY[dW]KVC[2Nal]-NH2; disulfide 2-7), the GHI was found to be 0.43.
In the case of `Cc1ccc2[nH]cc(C[C@@H]3NC(=O)[C@H](Cc4ccccc4)NC(=O)[C@H](Cc4ccccc4)NC(=O)CCCCCCNC(=O)[C@H](Cc4ccccc4)NC(=O)[C@H]([C@@H](C)O)NC(=O)[C@H](CCCCN)NC3=O)c2c1` (stereo in doubt) it was 14.
Compound `NCCCC[C@@H]1NC(=O)[C@@H](Cc2c[nH]c3ccccc23)NC(=O)[C@H](Cc2ccc(O)cc2)NC(=O)[C@@H](NC(=O)[C@H](N)Cc2ccccc2)CSSC[C@@H](C(=O)N[C@@H](Cc2ccc3ccccc3c2)C(N)=O)NC(=O)[C@H](CO)NC1=O` came in with a GHI of 0.03.
In the case of `C[C@@H](O)[C@@H]1NC(=O)[C@H](CCCCN)NC(=O)[C@@H](Cc2c[nH]c3ccccc23)NC(=O)[C@H](Cc2ccc(Cl)cc2)NC(=O)[C@H](Cc2ccccc2)NC(=O)CCCCCCNC(=O)[C@H](Cc2ccccc2)NC1=O` (stereo in doubt) it was 1.4; in that of `C[C@@H](O)[C@@H]1NC(=O)[C@H](CCCN=C(N)N)NC(=O)[C@@H](Cc2c[nH]c3ccccc23)NC(=O)[C@H](Cc2ccccc2)NC(=O)[C@H](Cc2ccccc2)NC(=O)CCCCCCNC(=O)[C@H](Cc2ccccc2)NC1=O` (stereo in doubt), 14.
The compound `C[C@@H](O)[C@H](NC(=O)[C@H](CCCCN)NC(=O)[C@@H](Cc1c[nH]c2ccccc12)NC(=O)[C@H](Cc1ccc(O)cc1)NC(=O)[C@H](Cc1ccc(Cl)cc1)NC(=O)[C@H](N)Cc1ccccc1)C(=O)N[C@@H](Cc1ccccc1)C(=O)N[C@@H](Cc1ccc2ccccc2c1)C(N)=O` came in with a GHI of 100.
In the case of `C[C@@H](O)[C@@H]1NC(=O)[C@H](CCCCN)NC(=O)[C@H](Cc2c[nH]c3ccc(F)cc23)NC(=O)[C@H](Cc2ccccc2)NC(=O)[C@H](Cc2ccccc2)NC(=O)CCCCCCNC(=O)[C@H](Cc2ccccc2)NC1=O` (stereo in doubt) it was 6.7; in that of `C[C@@H](O)[C@@H]1NC(=O)[C@H](CCCN)NC(=O)[C@@H](Cc2c[nH]c3ccccc23)NC(=O)[C@H](Cc2ccccc2)NC(=O)[C@H](Cc2ccccc2)NC(=O)CCCCCCNC(=O)[C@H](Cc2ccccc2)NC1=O` (stereo in doubt), 20; in that of `CC(C)[C@H](NC(=O)[C@H](CCCCN)NC(=O)[C@@H](Cc1c[nH]c2ccccc12)NC(=O)[C@H](Cc1ccc(O)cc1)NC(=O)[C@H](Cc1ccc([N+](=O)[O-])cc1)NC(=O)[C@H](N)Cc1ccccc1)C(=O)N[C@@H](Cc1ccccc1)C(=O)N[C@H](C(N)=O)[C@@H](C)O` (H-[dF][Phe(4-NO2)]Y[dW]KVFT-NH2), 159.
